Measured values reported in publication PMC11393732 (RSC Medicinal Chemistry, 2024).

Tests used:
KDM3B [1] = target: T1, KDM3B (Homo sapiens, UniProt Q7LBC6); assay: Western blot KDM3B degradation in SW480 cells; type: cell-based
Summary of the method: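 SW480 cells exposed to test compound for 16 h, then total lysates protein-normalised and run on SDS-PAGE. Semi-dry transfer to PVDF, 1 h block in 5% milk. Primary antibody overnight at 4 °C in 1% milk, secondary 1 h at RT, TBST washes, α-tubulin as loading control. Rescue arms co-treated with MLN4924 (1 μM) or pomalidomide (100 μM). Test compound at 0.1 μM for the KDM3A blot and 1 μM for the KDM3B blot.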

[2] = tested on: KDM4 family proteins (KDM4A, KDM4B and KDM4C); assay: Western blot KDM4 family proteins in SW480 cells; type: cell-based, human
Summary of the method: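 Lysates from compound-treated SW480 cells normalised for total protein and resolved by SDS-PAGE. Semi-dry transfer to PVDF, 1 h block in 5% milk. Overnight incubation at 4 °C with anti-KDM4A, -KDM4B or -KDM4C antibody in 1% milk, secondary 1 h at RT, TBST washes, α-tubulin as loading control.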

KDM3B [3] = target: T1, KDM3B; assay: Western blot KDM3B degradation in HCP-1 cells; type: cell-based
GSPT1 = GSPT1 (Homo sapiens, UniProt P15170); assay: Western blot neo-substrate GSPT1 degradation in SW480 cells; type: cell-based; conditions: 16 hours
Chain of GSPT1 (Q16531 whole entry): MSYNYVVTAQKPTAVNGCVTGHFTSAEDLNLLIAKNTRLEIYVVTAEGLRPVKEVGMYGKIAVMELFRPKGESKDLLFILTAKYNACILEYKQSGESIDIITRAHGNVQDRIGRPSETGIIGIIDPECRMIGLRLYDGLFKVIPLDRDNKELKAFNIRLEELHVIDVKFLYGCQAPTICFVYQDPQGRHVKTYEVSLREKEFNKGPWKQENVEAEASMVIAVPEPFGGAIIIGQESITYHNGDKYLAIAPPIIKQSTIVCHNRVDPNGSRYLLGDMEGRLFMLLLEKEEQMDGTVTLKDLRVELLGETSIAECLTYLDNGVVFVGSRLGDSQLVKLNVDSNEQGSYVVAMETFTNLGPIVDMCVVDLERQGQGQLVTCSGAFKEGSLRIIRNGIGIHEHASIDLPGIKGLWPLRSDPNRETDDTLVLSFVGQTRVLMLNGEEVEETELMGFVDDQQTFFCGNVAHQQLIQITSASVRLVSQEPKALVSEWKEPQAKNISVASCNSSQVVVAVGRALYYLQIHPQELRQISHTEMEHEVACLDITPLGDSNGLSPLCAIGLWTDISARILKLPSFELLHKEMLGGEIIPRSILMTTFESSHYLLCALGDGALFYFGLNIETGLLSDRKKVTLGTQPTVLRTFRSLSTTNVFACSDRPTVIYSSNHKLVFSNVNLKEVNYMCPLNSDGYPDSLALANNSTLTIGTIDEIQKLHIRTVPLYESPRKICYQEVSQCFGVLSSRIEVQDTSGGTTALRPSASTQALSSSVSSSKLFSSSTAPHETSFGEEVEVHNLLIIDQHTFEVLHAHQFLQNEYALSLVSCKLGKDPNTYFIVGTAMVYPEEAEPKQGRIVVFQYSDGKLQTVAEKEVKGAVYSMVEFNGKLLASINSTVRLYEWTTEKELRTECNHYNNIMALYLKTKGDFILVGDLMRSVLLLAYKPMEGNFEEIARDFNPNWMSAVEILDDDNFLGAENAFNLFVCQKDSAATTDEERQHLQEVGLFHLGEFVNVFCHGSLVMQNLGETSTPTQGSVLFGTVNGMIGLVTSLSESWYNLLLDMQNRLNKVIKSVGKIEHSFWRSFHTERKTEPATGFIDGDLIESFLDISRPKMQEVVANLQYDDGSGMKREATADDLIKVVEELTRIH
Chain of GSPT1 (Q96SW2 whole entry, further chain): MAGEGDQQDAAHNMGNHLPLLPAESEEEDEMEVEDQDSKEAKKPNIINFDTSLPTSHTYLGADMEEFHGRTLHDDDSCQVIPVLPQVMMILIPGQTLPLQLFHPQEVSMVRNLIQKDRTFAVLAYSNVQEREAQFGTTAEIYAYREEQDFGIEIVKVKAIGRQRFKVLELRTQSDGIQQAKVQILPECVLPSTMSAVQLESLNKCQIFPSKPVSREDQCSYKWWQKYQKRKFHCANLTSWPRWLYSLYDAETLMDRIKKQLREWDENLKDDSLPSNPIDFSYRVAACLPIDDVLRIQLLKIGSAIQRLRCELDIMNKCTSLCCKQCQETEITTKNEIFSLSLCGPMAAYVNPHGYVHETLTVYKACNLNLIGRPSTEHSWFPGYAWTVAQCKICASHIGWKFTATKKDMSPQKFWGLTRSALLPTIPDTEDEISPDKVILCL
Chain of GSPT1 (P15170 whole entry): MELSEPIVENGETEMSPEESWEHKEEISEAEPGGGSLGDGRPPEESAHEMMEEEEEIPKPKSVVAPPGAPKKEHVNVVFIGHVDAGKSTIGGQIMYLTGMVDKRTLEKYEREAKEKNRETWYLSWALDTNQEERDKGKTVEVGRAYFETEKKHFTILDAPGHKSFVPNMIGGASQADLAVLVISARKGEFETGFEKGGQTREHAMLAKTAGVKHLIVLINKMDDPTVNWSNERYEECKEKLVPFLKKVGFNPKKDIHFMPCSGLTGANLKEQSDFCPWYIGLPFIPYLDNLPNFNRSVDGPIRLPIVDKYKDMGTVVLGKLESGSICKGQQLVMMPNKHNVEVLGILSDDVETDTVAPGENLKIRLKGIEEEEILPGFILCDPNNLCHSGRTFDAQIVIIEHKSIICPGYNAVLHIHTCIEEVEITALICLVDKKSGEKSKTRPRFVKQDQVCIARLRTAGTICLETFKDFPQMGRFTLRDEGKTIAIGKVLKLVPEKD

CRL-1790 cells = assay: CCK-8 based toxicity assay; type: cell-based, human
Summary of the method: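 Non-malignant human colon epithelial CRL-1790 cells grown in EMEM with 10% FBS and 1% pen–strep at 37 °C and 5% CO2. Seeded at 3 × 10^3 cells/well in 96-well plates, then exposed to test compound. Viability read by CCK-8 at 48 h as OD 450 nm. TD50 derived from the dose–response.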

[4] = tested on: Wnt target genes in SW480 cells; assay: RT-qPCR of Wnt target gene expression in SW480; type: cell-based, human
Summary of the method: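 Cells in 6-well plates exposed to test compound for 16 h. Total RNA extracted; 1 μg reverse-transcribed with M-MuLV and random hexamers. SYBR Green qPCR for the named genes, quantified by 2ΔΔct against tubulin. Mean ± SD; unpaired two-tailed Student's t-test.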

hERG potassium channel = hERG potassium channel (Homo sapiens, UniProt Q12809); assay: hERG automated patch-clamp assay; type: cell-based
Chain of hERG potassium channel (Q12809 whole entry): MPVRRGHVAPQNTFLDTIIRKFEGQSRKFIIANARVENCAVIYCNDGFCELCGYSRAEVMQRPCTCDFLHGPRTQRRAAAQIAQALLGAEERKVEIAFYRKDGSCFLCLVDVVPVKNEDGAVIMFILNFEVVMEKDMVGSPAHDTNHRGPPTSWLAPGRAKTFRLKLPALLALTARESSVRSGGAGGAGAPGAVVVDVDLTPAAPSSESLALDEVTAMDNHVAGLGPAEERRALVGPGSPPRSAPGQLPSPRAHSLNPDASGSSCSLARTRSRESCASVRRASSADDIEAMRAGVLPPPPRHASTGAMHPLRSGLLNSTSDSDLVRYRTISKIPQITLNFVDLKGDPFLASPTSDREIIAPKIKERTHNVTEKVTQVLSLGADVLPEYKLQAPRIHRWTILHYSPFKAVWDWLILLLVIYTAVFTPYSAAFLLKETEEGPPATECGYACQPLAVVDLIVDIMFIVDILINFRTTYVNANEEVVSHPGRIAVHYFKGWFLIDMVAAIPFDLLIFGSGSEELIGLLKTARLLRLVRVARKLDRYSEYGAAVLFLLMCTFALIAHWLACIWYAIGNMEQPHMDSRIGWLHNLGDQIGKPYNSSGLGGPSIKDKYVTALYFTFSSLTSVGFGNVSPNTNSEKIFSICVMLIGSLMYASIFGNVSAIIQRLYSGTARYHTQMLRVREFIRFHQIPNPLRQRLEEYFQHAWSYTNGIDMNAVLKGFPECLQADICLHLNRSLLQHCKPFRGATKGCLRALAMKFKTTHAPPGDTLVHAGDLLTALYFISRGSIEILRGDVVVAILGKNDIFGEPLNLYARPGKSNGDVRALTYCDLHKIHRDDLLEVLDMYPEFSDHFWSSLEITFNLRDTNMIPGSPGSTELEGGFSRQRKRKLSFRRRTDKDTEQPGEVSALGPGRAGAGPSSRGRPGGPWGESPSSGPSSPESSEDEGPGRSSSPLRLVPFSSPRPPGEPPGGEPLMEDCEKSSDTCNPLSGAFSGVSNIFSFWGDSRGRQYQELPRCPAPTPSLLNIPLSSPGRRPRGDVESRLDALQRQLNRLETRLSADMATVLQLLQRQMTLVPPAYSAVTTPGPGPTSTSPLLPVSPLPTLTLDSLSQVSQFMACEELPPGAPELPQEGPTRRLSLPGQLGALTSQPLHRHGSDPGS
Summary of the method: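 hERG-expressing CHO-K1 cells were plated at least 24 h beforehand and recorded by whole-cell patch clamp at about RT with 0.1% Pluronic F-68. Holding −80 mV; 500 ms step to −40 mV for leak subtraction; 500 ms step to +40 mV, then 100 ms ramp to −80 mV for tail current, every 8 s. Block = mean tail amplitude over the last 15 s with test compound ÷ control.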

[5] = tested on: ALDH^High-HCP-1 CSC-derived tumors; assay: In vivo tumor growth, ALDH^High-HCP-1 CSC xenograft; parameters: species or system mice
Summary of the method: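 NSG mice in 5 groups of 5. FACS-sorted ALDHHigh HCP-1 cells (2500 in Matrigel) injected subcutaneously into both flanks. Test compound given IP at 3, 10 or 35 mg kg−1, or IOX1 at 10 mg kg−1, in PBS/Kolliphor EL vehicle; controls got vehicle; 16 days. Body weight taken every other day, tumour volume on days 9, 13–16, tumour weight at sacrifice.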

KDM3B [6] = target: T1, KDM3B; assay: IHC of HCP-1 xenograft tumors, KDM3B; type: in vivo, mice; conditions: HCP-1 xenograft tumor tissues
CCND1 = assay: IHC of HCP-1 xenograft tumors, CCND1; type: in vivo, mice; conditions: HCP-1 xenograft tumor tissues
Summary of the method: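 Tumours came from ALDHHigh HCP-1 xenografts in NSG mice given test compound IP (3, 10 or 35 mg kg−1) for 16 days. Paraffin sections were deparaffinised and rehydrated, then antigen-unmasked. Peroxidase blocked; sections blocked 1 h in 10% goat serum. Primary antibody overnight at 4 °C, biotinylated secondary 30 min at RT, avidin–biotin peroxidase detection, hematoxylin counterstain.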

T1 sequence (Q7LBC6 whole entry): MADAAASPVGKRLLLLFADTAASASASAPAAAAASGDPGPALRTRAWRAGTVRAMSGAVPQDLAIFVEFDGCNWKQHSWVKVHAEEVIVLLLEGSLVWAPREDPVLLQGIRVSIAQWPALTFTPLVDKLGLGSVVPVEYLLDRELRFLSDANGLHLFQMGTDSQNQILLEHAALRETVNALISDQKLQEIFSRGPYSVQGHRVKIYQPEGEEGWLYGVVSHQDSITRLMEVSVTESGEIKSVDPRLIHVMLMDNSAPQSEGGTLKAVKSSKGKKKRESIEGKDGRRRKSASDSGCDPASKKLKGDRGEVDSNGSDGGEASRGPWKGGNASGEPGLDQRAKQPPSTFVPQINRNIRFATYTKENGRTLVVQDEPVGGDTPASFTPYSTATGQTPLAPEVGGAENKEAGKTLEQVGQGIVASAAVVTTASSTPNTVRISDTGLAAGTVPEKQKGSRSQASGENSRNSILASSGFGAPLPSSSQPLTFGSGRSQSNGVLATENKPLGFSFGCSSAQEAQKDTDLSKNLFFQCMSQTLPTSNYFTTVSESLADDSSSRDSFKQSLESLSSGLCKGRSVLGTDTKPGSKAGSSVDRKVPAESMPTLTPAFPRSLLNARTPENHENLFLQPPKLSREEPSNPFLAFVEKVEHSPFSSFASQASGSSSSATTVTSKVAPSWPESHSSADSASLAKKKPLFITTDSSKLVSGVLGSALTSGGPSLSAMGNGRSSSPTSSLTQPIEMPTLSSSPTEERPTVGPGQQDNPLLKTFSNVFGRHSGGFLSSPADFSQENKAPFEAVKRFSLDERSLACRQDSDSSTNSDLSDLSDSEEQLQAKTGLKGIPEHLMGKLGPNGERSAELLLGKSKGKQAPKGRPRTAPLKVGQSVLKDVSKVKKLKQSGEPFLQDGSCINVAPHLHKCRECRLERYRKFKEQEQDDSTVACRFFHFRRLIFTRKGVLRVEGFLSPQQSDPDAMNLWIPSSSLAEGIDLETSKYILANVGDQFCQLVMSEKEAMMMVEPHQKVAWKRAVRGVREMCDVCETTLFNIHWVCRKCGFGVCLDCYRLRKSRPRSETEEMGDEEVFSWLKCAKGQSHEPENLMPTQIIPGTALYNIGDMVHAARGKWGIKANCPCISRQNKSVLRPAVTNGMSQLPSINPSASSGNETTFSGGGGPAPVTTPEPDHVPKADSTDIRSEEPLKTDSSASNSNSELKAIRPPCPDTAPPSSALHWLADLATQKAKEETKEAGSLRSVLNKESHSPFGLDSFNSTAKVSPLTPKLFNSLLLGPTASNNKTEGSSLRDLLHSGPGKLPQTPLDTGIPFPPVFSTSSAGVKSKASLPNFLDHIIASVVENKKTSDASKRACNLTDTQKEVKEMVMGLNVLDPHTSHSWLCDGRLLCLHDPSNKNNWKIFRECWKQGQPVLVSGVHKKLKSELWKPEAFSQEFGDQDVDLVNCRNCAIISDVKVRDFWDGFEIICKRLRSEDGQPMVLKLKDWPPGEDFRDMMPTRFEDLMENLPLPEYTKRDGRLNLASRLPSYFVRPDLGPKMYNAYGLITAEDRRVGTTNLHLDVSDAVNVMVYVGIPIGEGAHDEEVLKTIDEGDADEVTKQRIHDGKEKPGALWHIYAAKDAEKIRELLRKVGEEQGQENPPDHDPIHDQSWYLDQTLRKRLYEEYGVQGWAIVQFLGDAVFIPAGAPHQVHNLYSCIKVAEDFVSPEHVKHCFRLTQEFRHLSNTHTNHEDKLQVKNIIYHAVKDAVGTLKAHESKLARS

## O=C1CCC(N2C(=O)c3cccc(NCCOCCOCCOCCOCCNC(=O)c4ccc(O)c5ncccc45)c3C2=O)C(=O)N1 (stereo not shown) [Compound 4, N-(14-((2-(2,6-Dioxopiperidin-3-yl)-1,3-dioxoisoindolin-4-yl)amino)-3,6,9,12-tetraoxatetradecyl)-8-hydroxyquinoline-5-carboxamide]
KDM3B [1]; SW480, read-out: Dmax KDM3B
  Dmax: 88.5%
KDM3B [1]; SW480, MLN4924 1 μM, compound 4 1 μM
  KDM3B degradation with MLN4924 co-treatment: could be restored by MLN4924
KDM3B [1]; SW480, pomalidomide 100 μM, compound 4 1 μM
  KDM3B degradation with pomalidomide or IOX1 co-treatment: could also be suppressed by either pomalidomide or IOX1
KDM3B [1]; SW480 cells, 16 hours
  KDM3B degradation (western blot): degrades both KDM3A and KDM3B at nanomolar concentrations
KDM3B [1]; read-out: DC50 KDMB, SW480 cells, 16 hours
  DC50: 173 nM
[2]
  effect on KDM4 family proteins: not dramatically affected
KDM3B [3]
  KDM3B degradation: potently induce KDM3A and KDM3B degradation
GSPT1
  GSPT1 degradation: did not induce
CRL-1790 cells; 60 μM, two-day treatment
  cell growth of CRL-1790: not dramatically affected
CRL-1790 cells; CCK8 assay, 48 h post drug treatment
  TD50 CRL-1790: 285.4 µM
[4]; SW480, 50 μM, 16-hour treatment, in most cases
  suppression of Wnt target gene expression (AXIN2, DKK1, CCND1): ≥ 50%
[4]; SW480, 16 hours
  expression of colorectal CSC signature genes (ASCL2, RNF43, ZNRF3, LGR5): strongly inhibited
hERG potassium channel
  IC50: > 30000 nM
[5]; 3 mg kg^−1 IP vs IOX1 10 mg kg^−1
  tumor volume and tumor weight vs IOX1 group: no significant change
[5]; 3, 10, 35 mg kg^−1 IP, 16 days, vs vehicle
  CSC-derived tumor growth: significantly inhibited
[5]; 10 and 35 mg kg^−1 IP vs IOX1 10 mg kg^−1
  tumor volume and tumor weight vs IOX1 group: significantly decreased
[5]; IP, 16 days
  body weight of mice: little impact on the body weight
KDM3B [6]
  KDM3B degradation in vivo (IHC): confirmed the PROTAC-induced KDM3A and KDM3B degradation in vivo
CCND1
  CCND1 expression (IHC): downregulated
